Source: ChEMBL document CHEMBL2311384, “Probing the steric requirements of the γ-aminobutyric acid aminotransferase active site with fluorinated analogues of vigabatrin” (Bioorg Med Chem, 2013)
Active and inactive are the calls of the source. No cut-off for these calls is given here.

Experiments:
[1] = biological target: 4-aminobutyrate aminotransferase, mitochondrial (Sus scrofa) (UniProt P80147); test: Time dependent inhibition of pig brain GABA-AT using GABA as substrate at 5 mM up to 150 mins
4-aminobutyrate aminotransferase, mitochondrial (Sus scrofa), sequence (P80147 whole entry): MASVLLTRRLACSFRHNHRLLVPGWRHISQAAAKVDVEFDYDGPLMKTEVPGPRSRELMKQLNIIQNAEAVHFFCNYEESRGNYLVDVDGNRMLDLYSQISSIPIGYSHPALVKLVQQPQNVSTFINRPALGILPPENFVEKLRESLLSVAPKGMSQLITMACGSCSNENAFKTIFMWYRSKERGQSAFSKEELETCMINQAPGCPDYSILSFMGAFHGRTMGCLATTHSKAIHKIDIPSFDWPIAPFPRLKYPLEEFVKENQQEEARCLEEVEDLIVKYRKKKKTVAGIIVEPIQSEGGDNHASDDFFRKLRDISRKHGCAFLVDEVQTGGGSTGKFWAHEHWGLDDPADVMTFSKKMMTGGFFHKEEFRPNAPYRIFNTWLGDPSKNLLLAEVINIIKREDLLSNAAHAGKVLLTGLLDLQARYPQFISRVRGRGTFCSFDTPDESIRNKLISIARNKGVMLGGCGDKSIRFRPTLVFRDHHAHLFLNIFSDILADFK
In short: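 Pig brain GABA-AT in 100 mM potassium phosphate pH 7.0 preincubated at 25 °C with β-mercaptoethanol, α-ketoglutarate and compound (5 mM final); aliquots taken at time points into assay solution (GABA, α-ketoglutarate, NADP+, pH 8.6) with excess SSADH; remaining activity from 340 nm NADPH absorbance rate.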

[2] = biological target: 4-aminobutyrate aminotransferase, mitochondrial (Sus scrofa) (UniProt P80147); test: Activity at pig brain GABA-AT assessed as glutamate production at 3 mM preincubated for 20 mins relative to GABA
In short: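 GABA-AT purified from pig brain; substrate tested as turnover substrate in 100 mM potassium pyrophosphate pH 8.6 with α-ketoglutarate; glutamate formed detected by glutamate oxidase/horseradish peroxidase/Amplex Red fluorescence (ex 530, em 590 nm); scaled to glutamate standard curve (0–10 µM); highest rates, between 15 and 25 min, used.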

[3] = biological target: 4-aminobutyrate aminotransferase, mitochondrial (Sus scrofa) (UniProt P80147); test: Reversible inhibition of pig brain GABA-AT using GABA as substrate at 23 mM
[4] = biological target: 4-aminobutyrate aminotransferase, mitochondrial (Sus scrofa, UniProt P80147); test: Reversible inhibition of pig brain GABA-AT using GABA as substrate
4-aminobutyrate aminotransferase, mitochondrial, sequence (P80147 whole entry): as above
In short: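 Pig brain GABA-AT, purified in-house, mixed with excess SSADH (from GABase), then inhibitor at several concentrations added in assay buffer: 87 mM potassium pyrophosphate pH 8.6, 6 mM GABA, 5 mM α-ketoglutarate, 1.25 mM NADP+, 3.3 mM β-mercaptoethanol. Rate read directly without preincubation as NADPH absorbance at 340 nm. IC50 from concentration-response fit; Ki via Cheng-Prusoff.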

C[C@@H](F)[C@H](N)CCC(=O)O
inhibition [1]: inactive
Activity [2]: 0.02%
inhibition [3]: inactive

C[C@H](F)[C@@H](N)CCC(=O)O
inhibition [1]: inactive
Activity [2]: 0.11%
inhibition [3]: inactive

N[C@@H]1C=C[C@H](C(=O)O)C1
Ki [4]: 40 µM

C[C@@H](F)[C@@H](N)CCC(=O)O
inhibition [1]: inactive
Activity [2]: 0.32%
inhibition [3]: inactive
